The values below come from publication PMC10582660 (Clinical and Translational Science, 2023).

For one data set, the target named is T1, OATP2B1 (Homo sapiens, UniProt O94956).
T1 sequence (O94956 1-709): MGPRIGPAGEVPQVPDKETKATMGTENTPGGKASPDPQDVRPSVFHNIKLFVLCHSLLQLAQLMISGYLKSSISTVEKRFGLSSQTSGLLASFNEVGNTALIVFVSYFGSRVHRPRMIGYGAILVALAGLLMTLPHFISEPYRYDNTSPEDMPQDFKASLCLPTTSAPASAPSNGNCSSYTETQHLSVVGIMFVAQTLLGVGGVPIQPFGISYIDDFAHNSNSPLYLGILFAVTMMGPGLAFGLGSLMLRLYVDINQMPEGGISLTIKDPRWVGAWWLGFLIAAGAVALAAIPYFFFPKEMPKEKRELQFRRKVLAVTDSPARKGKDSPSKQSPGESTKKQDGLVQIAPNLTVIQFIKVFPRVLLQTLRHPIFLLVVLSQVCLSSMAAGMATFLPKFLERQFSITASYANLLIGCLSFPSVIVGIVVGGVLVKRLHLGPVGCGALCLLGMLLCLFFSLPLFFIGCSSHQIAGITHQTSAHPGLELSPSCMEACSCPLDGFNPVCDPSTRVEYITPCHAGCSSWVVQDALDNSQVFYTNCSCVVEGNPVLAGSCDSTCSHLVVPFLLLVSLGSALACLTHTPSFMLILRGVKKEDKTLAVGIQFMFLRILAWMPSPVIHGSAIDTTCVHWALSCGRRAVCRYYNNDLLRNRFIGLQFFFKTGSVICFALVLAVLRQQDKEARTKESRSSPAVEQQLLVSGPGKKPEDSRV
The data set is described as follows: Raloxifene as a substrate for uptake transporters. Type of data set: in vitro ADME. The settings on record: raloxifene 1, 10 μM, 2, 20 min, two‐fold cutoff. In outline:
(§1)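 Uptake of test compound (1 and 10 μM, 2 and 20 min) measured in transporter-expressing HEK293 or MDCKII cells or inside-out membrane vesicles. Run with positive-control probe substrates and inhibitors, plus empty-vector or untransfected control cells. Fold-accumulation relative to control cells judged against a two-fold cutoff for substrate status.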

Data set [1] is described as follows: Follow-up exploratory clinical study: plasma pharmacokinetics. Format: in vivo, human. The settings on record: for Cmax / Tmax / AUC(0-t): both, human, plasma, oral; for AUC(0-t): AUC0–48h, geometric mean (CV%). In outline: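 Six healthy adults (3 male, 3 female) in sequential arms ≥7 days apart: oral test compound with water, then with acute brewed green tea, then tea alone. Plasma sampled 0–48 h at the main-study times. Analysed by UHPLC–MS/MS for parent and glucuronides. […] Green tea/baseline ratios on log-transformed data, paired two-tailed t-test.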

Another data set has as its target T2, NTCP (Homo sapiens, UniProt Q14973).
T2 sequence (Q14973 1-349): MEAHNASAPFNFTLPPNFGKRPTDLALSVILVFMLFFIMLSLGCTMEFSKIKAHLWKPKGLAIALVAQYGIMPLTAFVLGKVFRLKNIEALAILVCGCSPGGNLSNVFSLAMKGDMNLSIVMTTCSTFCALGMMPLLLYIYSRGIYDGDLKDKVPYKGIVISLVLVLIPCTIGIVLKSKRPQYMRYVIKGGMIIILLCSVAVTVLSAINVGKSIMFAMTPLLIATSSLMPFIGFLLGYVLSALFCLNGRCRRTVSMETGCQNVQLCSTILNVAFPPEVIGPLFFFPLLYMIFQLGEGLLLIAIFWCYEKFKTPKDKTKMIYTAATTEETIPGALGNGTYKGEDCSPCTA
The data set is described as follows: Raloxifene as a substrate for uptake transporters. Format: in vitro ADME. The settings on record: raloxifene 1, 10 μM, 2, 20 min, two‐fold cutoff. The gist of the method: as §1

For another data set, the target named is T3, OAT1 (Homo sapiens, UniProt Q4U2R8).
T3 sequence (Q4U2R8 1-563): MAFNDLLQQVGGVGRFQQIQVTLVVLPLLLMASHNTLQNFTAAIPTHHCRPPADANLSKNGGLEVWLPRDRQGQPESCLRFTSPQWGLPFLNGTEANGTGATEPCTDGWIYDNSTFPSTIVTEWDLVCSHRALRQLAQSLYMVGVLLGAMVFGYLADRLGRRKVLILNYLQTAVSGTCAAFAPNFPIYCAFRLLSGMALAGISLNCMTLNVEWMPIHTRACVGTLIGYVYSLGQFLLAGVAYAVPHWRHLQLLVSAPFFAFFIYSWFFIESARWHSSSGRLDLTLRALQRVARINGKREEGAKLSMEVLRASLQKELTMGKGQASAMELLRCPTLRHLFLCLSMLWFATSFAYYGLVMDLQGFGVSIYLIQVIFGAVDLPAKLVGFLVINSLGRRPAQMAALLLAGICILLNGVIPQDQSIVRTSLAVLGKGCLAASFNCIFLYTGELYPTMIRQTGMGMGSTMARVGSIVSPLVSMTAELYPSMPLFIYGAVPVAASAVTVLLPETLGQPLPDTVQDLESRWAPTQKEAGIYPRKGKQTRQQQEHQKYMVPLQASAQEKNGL
Kind of data set: Raloxifene as a substrate for uptake transporters. Type of data set: in vitro ADME. The settings on record: raloxifene 1, 10 μM, 2, 20 min, two‐fold cutoff. The gist of the method:
as §1

For data set [2] the following is noted: after oral administration; cited from earlier work.
Another data set deals with T4, OAT3 (Homo sapiens, UniProt Q8TCC7).
T4 sequence (Q8TCC7 1-542): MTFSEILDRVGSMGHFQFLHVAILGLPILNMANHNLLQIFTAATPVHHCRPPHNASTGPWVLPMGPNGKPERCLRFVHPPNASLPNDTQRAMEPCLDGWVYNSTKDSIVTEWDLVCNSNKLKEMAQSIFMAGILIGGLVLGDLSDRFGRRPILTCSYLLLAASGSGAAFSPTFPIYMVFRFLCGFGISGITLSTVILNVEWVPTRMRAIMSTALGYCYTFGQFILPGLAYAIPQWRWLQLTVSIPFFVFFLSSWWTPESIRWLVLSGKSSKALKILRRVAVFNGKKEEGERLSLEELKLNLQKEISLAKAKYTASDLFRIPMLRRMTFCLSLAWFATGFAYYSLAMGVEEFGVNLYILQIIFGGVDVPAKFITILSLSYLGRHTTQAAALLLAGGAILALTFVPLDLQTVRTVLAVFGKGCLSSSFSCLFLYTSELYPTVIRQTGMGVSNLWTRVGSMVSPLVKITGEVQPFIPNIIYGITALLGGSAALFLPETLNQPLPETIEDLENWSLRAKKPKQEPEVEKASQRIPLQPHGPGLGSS
The data set is described as follows: Raloxifene as a substrate for uptake transporters. Type of data set: in vitro ADME. The settings on record: raloxifene 1, 10 μM, 2, 20 min, two‐fold cutoff. In outline: as §1

[3] abbreviates: follow-up study, acute green tea vs baseline.

Where only a bound is given, the exact number is not on record here.

As to `O=C(c1ccc(OCCN2CCCCC2)cc1)c1c(-c2ccc(O)cc2)sc2cc(O)ccc12` [Raloxifene, raloxifene, reference compound], the “fold‐accumulation” value at OATP2B1 was 0.82–1.00; on NTCP it was 1.14–1.33; at OAT1 it was 0.72–0.91; at OAT3, 0.75–1.03. For the same compound, the maximum concentration (Cmax) in data set [1] stood at 0.28 nM; in data set [1] (60 mg) it was 0.32 nM. Also, the figures for the time to peak (Tmax) in data set [1] and in data set [1] (60 mg) were 1 h and 1.25 h, respectively. The area under the curve AUC(0-t) in data set [1] (60 mg, follow-up study, six healthy adults, baseline) was 8.25 nM·h; in data set [1] (follow-up study, acute green tea), 7.46 nM·h. In addition, the “AUC0–48h green tea/baseline ratio (90% CI)” value in data set [1] (setting [3]) was 0.90 (0.77–1.03). The “Cmax,1 green tea/baseline ratio (90% CI)” value in data set [1] (setting [3]) is 0.87 (0.72–1.07). Moreover, the “magnitude of the decrease in raloxifene AUC with green tea” value in data set [1] (follow‐up study) came to 10%. Moreover, the oral bioavailability in data set [2] is on record as less than 2%.

One may read the Cmax as the highest concentration seen after dosing. What is called Tmax is the time at which the peak concentration occurs. By AUC(0-t) is commonly meant exposure summed from dosing to a finite time, without extrapolation to infinity. Lower therefore signals low exposure.
